Source: PubChem BioAssay (several laboratories)
Only some compounds are listed: those with a hit (about 2.7% of all), similar ones and a draw of the others.
PREPL inh: human PREPL enzyme inhibition. Q4J6C6. recombinant PREPL, fluorescence polarization activity-based probe. inhibition, % at 5.96 µM. 320,000 compounds, 0.68% hits. AID 2751; in the data active = inhibition above about 43%
MC4R antagonist: human MC4R antagonism in cAMP assay | P32245 | inhibition, % at 6.5 µM | AID 540295 | MC4R-expressing cells, MTII-stimulated cAMP, LANCE TR-FRET | 360,000 compounds, 0.48% hits;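 active = inhibition above its plate's cutoff, the mean of tested wells on that plate plus 3 SD, cut at about 29% in these data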
Target sequence (P32245 whole entry, looked up): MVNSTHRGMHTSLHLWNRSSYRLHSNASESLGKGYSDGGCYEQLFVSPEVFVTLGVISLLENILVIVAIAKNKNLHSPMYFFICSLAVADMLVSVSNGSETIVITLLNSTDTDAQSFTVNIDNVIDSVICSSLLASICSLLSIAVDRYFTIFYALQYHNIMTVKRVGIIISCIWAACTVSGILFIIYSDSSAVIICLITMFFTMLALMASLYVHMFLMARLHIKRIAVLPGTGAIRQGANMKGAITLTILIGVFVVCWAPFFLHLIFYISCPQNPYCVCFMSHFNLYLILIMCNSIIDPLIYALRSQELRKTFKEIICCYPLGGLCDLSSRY
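System: U2OS cells stably expressing human melanocortin 4 receptor (MC4R). Reagent: Melanotan II challenge after compound preincubation. Doses: 6.5 µM. Times: 30-min compound, 1-h challenge, 1-h detection, room temperature. Measured by: TR-FRET with Eu-cAMP and labeled anti-cAMP, 671 nm. Replicates: singlicate.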
NTR1 ag: activates human neurotensin receptor 1. P30989. NTR1-U2OS beta-arrestin-GFP spot imaging, agonist mode. activation, % at 20 µM. 330,000 compounds, 0.17% hits;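 active = activation at or above 40% of the spot to cytoplasm intensity ratio, with at least 20 cells analyzed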
m5-HT2A agonist: mouse HTR2A agonism via beta-arrestin recruitment. CHO-K1 mHTR2A beta-arrestin complementation, luminescence; percent of 30 µM serotonin response. activation, % at 7.6 µM. 360,000 compounds, 0.66% hits;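 active = activation above a run cutoff, the mean activation of all tested compounds plus 3 SD, cut at about 14% in these data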
MC4R ag barr: activates human MC4R beta-arrestin recruitment; U2OS MC4R beta-arrestin complementation, luminescence; percent of melanotan II response, DMSO zero; activation, % at 8.9 µM; 360,000 compounds, 0.98% hits; AID 540308;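 active = activation above a per-plate cutoff, the mean activation of sample wells on that plate plus 3 SD, cut at about 8% in these data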
Lipid droplet: hepatic lipid droplet formation modulation; inhibition, % at 6.5 µM; 240,000 compounds, 0.4% hits; AML12 mouse hepatocytes, oleate lipid droplets, BODIPY imaging; AID 1656;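 active = lipid droplet intensity inhibited by at least 50%, with more than 500 cells counted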
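Technique: fluorescence imaging, 20x objective, two fields per well / Assay system: AML12 hepatocytes (mouse) / Measure: % inhibition of lipid droplet signal / Doses: 6.5 µM single-point dosing / Incubation: overnight exposure / Reagent: 100 µM oleic acid challenge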
Of the large screens only hits and unclear results are named; the others gave an inactive call.

O=C(OCc1ccc(Br)cc1)c1cnc(Cl)c(Cl)c1	MC4R antagonist 33
N=c1c[n+](N2CCOCC2)[n-]o1	MC4R antagonist 30.5
N/C(=N\OC(=O)c1ccccc1Br)c1ccc([N+](=O)[O-])cc1	MC4R ag barr 8.6
O=C(CSc1nc2cc(Cl)ccc2s1)NCc1ccc2c(c1)OCO2	MC4R ag barr 9.5
CC1OC(CC(=O)O)CC2=C1C(=O)c1c(O)cccc1C2=O (configuration not stated)	MC4R antagonist 40.4 (no result: PREPL inh, NTR1 ag, Lipid droplet)
CC/C(Cc1ccccc1)=N/NC(=O)CNC(=O)c1ccc(Cl)cc1Cl	none (no result: PREPL inh)
C=CCOn1c(C)c(C(C)=O)c2c3nonc3ccc21	none (no result: Lipid droplet)
CCCCC[C@@H](C)N1C[C@@H](COCc2ccccc2)Oc2cc(N3CCC[C@H]3COC)ccc2S1(=O)=O	none (no result: PREPL inh, MC4R antagonist, NTR1 ag, MC4R ag barr, Lipid droplet)
CC(C)CNc1ncnc2c1ncn2[C@H]1CN(Cc2ccc(C(=O)O)cc2)C[C@@H](CO)O1	none (no result: PREPL inh, NTR1 ag, Lipid droplet)
O=c1[nH]c(Cc2cccc(C(F)(F)F)c2)nc2ccccc12	MC4R ag barr 9.0
CCOC(=O)C(=CNc1ccc(N2CCOCC2)cc1)C(=O)OCC	none
O=Nc1c(O)c2ccccc2c2ccccc12	none (no result: NTR1 ag, Lipid droplet)
Cc1cnc(C(=O)OCC(=O)Nc2cc(Cl)ccc2C#N)cn1	none (no result: Lipid droplet)
Cc1ccc(-c2nnn(CC(=O)Nc3ccc(S(=O)(=O)N4CCC(C)CC4)cc3)n2)cc1	MC4R ag barr 13 (no result: Lipid droplet)
CCOC(=O)[C@@H](NC(=O)CC[C@H]1O[C@@H](n2cc(C)c(=O)[nH]c2=O)C[C@@H]1O)C(C)C	none (no result: PREPL inh, NTR1 ag, Lipid droplet)
COc1ccc(OC)c(C(=O)Cn2nnc(-c3ccc(N4CCOCC4)cc3)n2)c1	MC4R ag barr 9.3
CN(C)c1ccc(NC(=O)CCn2c(=S)oc3ccccc32)cc1	PREPL inh 58.4
COc1ccc(CCNC(=O)c2ccc3nc[nH]c3c2)cc1	none
O=C(c1ccc(Cn2c(=S)[nH]c3ccc(N4CCOCC4)cc3c2=O)cc1)N1CCN(c2ccc(F)cc2)CC1	PREPL inh 63.3
Cc1csc2c(=O)sc(NC(=O)c3cccs3)nc12	MC4R ag barr 8.5
Cc1ccc(CSCCC(=O)NCCc2ccc(Cl)cc2)cc1	MC4R ag barr 8.6
Cc1ccc(CN(C)C(=O)COC(=O)CSc2ccc([N+](=O)[O-])cc2)cc1	none (no result: Lipid droplet)
CCOc1ccc(C(=O)Nc2ccc(Cl)cn2)cc1Cl	MC4R ag barr 8.3 (no result: Lipid droplet)
Cc1ccccc1-c1nc(NCC2CC2)nc2ccsc12	none (no result: PREPL inh, NTR1 ag, Lipid droplet)
CCOc1ccc(/C(O)=C/C(=O)C(=O)Nc2ccc(S(=O)(=O)NC(C)=O)cc2)cc1	none
CCOc1cc(N2CCOCC2)c(OCC)cc1NC(=O)COc1ncnc2ccccc12	none
COc1ccc(NC(=O)C(C)Sc2nnc3c4c(nc(-c5ccc(OC)cc5)n23)CC(C)(C)OC4)cc1 (configuration not stated)	Lipid droplet 52
COc1ccc(-c2ccc(=O)n(Cc3cccc([N+](=O)[O-])c3)n2)cc1	Lipid droplet 52
O=C(NCC1OCCc2ccccc21)c1ccc(NC(=O)c2ccccc2Cl)cc1 (configuration not stated)	none
O=C(CCl)Nc1ccc(-c2ccccc2)cc1	MC4R ag barr 9.1
N=c1n(CCN2CCCCC2)c2ccccc2n1CC(=O)c1ccc(Cl)c(Cl)c1	PREPL inh 43
Cc1cc(C)n2nc(SCC(=O)N/N=C/c3ccccc3F)nc2n1	PREPL inh 50 (no result: Lipid droplet)
CN=C1SC(CC(=O)Nc2ccccc2F)C(=O)N1C (configuration not stated)	none
C=CCNC(=O)c1c(N)n(-c2ccc3c(c2)OCO3)c2nc3ccccc3nc12	MC4R ag barr 8.7 (no result: Lipid droplet)
CCc1ccc(C(=O)COC(=O)CNC(=O)COc2ccccc2)cc1	none
CC(C)OCCCNCC(O)c1ccccc1 (configuration not stated)	none
O=C(Nc1ccccn1)c1ccc(S(=O)(=O)N2CCCCC2)cc1	none (no result: Lipid droplet)
CC(C)(C)c1ccc(C(=O)Nc2ccccc2Cl)cc1	none
CC(C)(C)OC(=O)N1CCC[C@@H]1C(=O)N1CCC[C@@H]1C(=O)NCc1ccccc1Cl	none (no result: PREPL inh, MC4R antagonist, NTR1 ag, MC4R ag barr, Lipid droplet)
CC(NC(=O)CCl)c1ccccc1Br (configuration not stated)	none
Cc1ccc(C(=O)N/C(=C\c2ccco2)C(=O)NCCN2CCOCC2)cc1C	MC4R ag barr 8.4
CC/C(=N\NC(=O)c1ccc(N(C)C)cc1)c1ccccc1	none
CC[C@H](C)Cc1cn([C@@H](CCCN=C(NC(=O)OC(C)(C)C)NC(=O)OC(C)(C)C)C(=O)NCCCCCCCCCCC(=O)N2CCN(C(=O)OC(C)(C)C)CC2)nn1	NTR1 ag 45 (no result: Lipid droplet)
Cc1cc(C)cc(N2C(=O)C=CC2=O)c1	MC4R antagonist 33 (no result: PREPL inh, NTR1 ag, Lipid droplet)
CCOc1ccc(NC(=O)COc2nsnc2N2CCCCC2)cc1	MC4R ag barr 9.0 (no result: Lipid droplet)
CCCCCCCNC(=O)C1(CC2CC(c3ccc(Cl)cc3)=NO2)CCN(C(=O)c2ccccc2)CC1 (configuration not stated)	none
Cc1ccc(OCc2n[nH]c(=S)n2C2CCCCC2)cc1	none
Cc1cc(C)cc(NC(=O)Cn2nnc(C(=O)NCc3ccccc3Cl)c2N)c1	MC4R ag barr 10
O=C(CNS(=O)(=O)c1ccc2c(c1)OCCCO2)N1CCN(Cc2ccccc2)CC1	none (no result: Lipid droplet)
Cn1c(N)c(C(=O)COC(=O)C2CC(=O)N(Cc3ccccc3)C2)c(=O)n(C)c1=O (configuration not stated)	none
Nc1ccc2nc(N3CCOCC3)sc2c1	PREPL inh 46
O=C(CCCCCN1C(=O)c2cccc([N+](=O)[O-])c2C1=O)NCCc1ccccc1	none (no result: PREPL inh, NTR1 ag, Lipid droplet)
S=C(NCc1ccc(Cl)cc1Cl)Nc1ccccc1	MC4R ag barr 8.9
CCCCc1cc(=O)oc2cc(OCC(=O)NCc3ccccn3)c(Cl)cc12	none
N#CCC(CNc1ncc(C(F)(F)F)cc1Cl)OC(=O)c1cccc([N+](=O)[O-])c1 (configuration not stated)	MC4R ag barr 9.1
COc1ccc(CNC(=O)COC(=O)c2cc(-c3ccc(Cl)s3)nc3ccccc23)cc1	MC4R ag barr 9.2
COc1ccc(-c2sc3cc(OC)ccc3c2-c2ccc(OCCN3CCCCC3)cc2)cc1	none (no result: PREPL inh, MC4R antagonist, NTR1 ag, MC4R ag barr, Lipid droplet)
Cc1ccc(-c2cc(C(=O)Nc3ccncc3)c3ccccc3n2)cc1	MC4R ag barr 8.9 (no result: Lipid droplet)
Cc1nc2c(OCc3ccc(Cl)cc3)cccn2c1N(C)C(=O)CCC1CCCC1	none (no result: PREPL inh, NTR1 ag, Lipid droplet)
Cc1cccc(-n2ncc3c(N4CC(C)CC(C)C4)ncnc32)c1 (configuration not stated)	MC4R ag barr 8.4 (no result: Lipid droplet)
Cc1cc(NC(=O)CSc2nnc(-c3c[nH]c4ccccc34)n2-c2ccc(Cl)cc2)no1	MC4R ag barr 12
O=C(OCCOc1ccc(Br)cc1)c1ccc(Cl)nc1	MC4R ag barr 9.2
